Holding throughout (assay type): functional
In one experiment the test system is MCF7. The experiment in a line: Growth inhibition of human MCF7 cells after 48 hrs by sulforhodamine B assay. The settings on record: MCF7, 48 h. The gist of the method: (§1)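 Cells kept adherent in RPMI-1640 with 5% heat-inactivated FBS, 2 mM glutamine and penicillin/streptomycin at 37 °C, 5% CO₂. Seeded at 1.5 × 10⁵ cells/mL (MCF-7) or 0.75 × 10⁵ cells/mL (A375-C5, NCI-H460), then grown 24 h. Exposed 48 h to five serial dilutions from up to 150 µM, DMSO ≤0.25%. SRB stain, absorbance 492 nm. GI₅₀ is 50% net growth inhibition; three experiments in duplicate; doxorubicin positive control.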
On the technique in general: The SRB assay estimates cell density from bound dye.

The subject of another experiment is A-375. The experiment in a line: Growth inhibition of human A375 cells after 48 hrs by sulforhodamine B assay. The settings on record: A-375, 48 h. In outline:
as §1

Experiment [1] concerns NCI-H460. Briefly: Growth inhibition of human NCI-H460 cells after 48 hrs by sulforhodamine B assay. The settings on record: NCI-H460, 48 h. In outline: as §1
In experiment [2] the test system is NCI-H460. The experiment in a line: Cell cycle arrest in human NCI-H460 cells assessed as accumulation at G2/M phase after 48 hrs by flow cytometry. The gist of the method:
(§2)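 NCI-H460 cells plated at 0.75 × 10⁵ cells/mL, then exposed 48 h to GI₅₀ or 2 × GI₅₀ concentrations (from the SRB assay). Controls were medium only (blank) and DMSO solvent. Cells were harvested, fixed in 70% ethanol and resuspended in PBS. G1/G0, S and G2/M fractions were read by flow cytometry. Three independent experiments in duplicate, mean ± SD.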

Experiment [3] deals with NCI-H460. The experiment in a line: Cell cycle arrest in human NCI-H460 cells assessed as accumulation at G1 phase after 48 hrs by flow cytometry. The gist of the method: as §2
(Flow cytometry measures light scatter and fluorescence of single cells or particles in a stream.)

The term GI50 denotes the concentration giving 50% growth inhibition. A higher GI50 goes with lower sensitivity of the cells. Regarding `COC(=O)c1sc2cc(-c3cc(OC)cc(OC)c3)cnc2c1N`, the GI50 in the experiment on MCF7 came out at 56.6 µM; with A-375, 82 µM; in the experiment on NCI-H460 [1] it was 31.8 µM.
For `COC(=O)c1sc2cc(-c3ccc4c(ccn4C)c3)cnc2c1N`, in that order: 23 µM, 21.2 µM and 20.3 µM.
For `COC(=O)c1sc2cc(-c3cccnc3)cnc2c1N`, the GI50 in the experiment with MCF7, in the experiment with A-375 and in the experiment on NCI-H460 [1] was more than 112 µM each time.
As to `COC(=O)c1sc2cc(-c3cccs3)cnc2c1N`, the GI50 with MCF7 was 26.9 µM; in the experiment with A-375, more than 150 µM; in the experiment on NCI-H460 [1], 18 µM.
Turning to `COC(=O)c1sc2cc(-c3cnc(OC)nc3OC)cnc2c1N`, the GI50 in the experiment on MCF7, in the experiment with A-375 and with NCI-H460 [1] was more than 75 µM throughout.
As to `COC(=O)c1sc2cc(-c3cnc4ccccc4c3)cnc2c1N`, the 50% growth inhibitory concentration (GI50) in the experiment with MCF7 was 9.8 µM; in the experiment on A-375, 9.1 µM; in the experiment on NCI-H460 [1] it was 9.5 µM.
In the case of `COC(=O)c1sc2cc(-c3ccc(OC)cc3)cnc2c1N`, the GI50 in the experiment with MCF7, in the experiment with A-375 and in the experiment on NCI-H460 [1] was more than 150 µM in each case.
Take `COC(=O)c1sc2cc(-c3ccc(N)cc3)cnc2c1N`: the concentration for 50% growth inhibition (GI50) with MCF7 was found to be 108 µM; with A-375, 80.8 µM; with NCI-H460 [1], 37.1 µM.
Taken in the same sequence, the figures for `COC(=O)c1sc2cc(-c3cncc4ccccc34)cnc2c1N` were 10.7 µM, 10.1 µM and 7.7 µM.
In the case of `COC(=O)c1sc2cc(-c3ccccc3N)cnc2c1N`, the values for the GI50 with MCF7, in the experiment on A-375 and in the experiment with NCI-H460 [1] were 4.2 µM, 2.5 µM and 3.8 µM, respectively. Moreover, the Activity in the experiment with NCI-H460 [2] was found to be 12%.
For the compound `COC(=O)c1sc2cc(-c3ccsc3)cnc2c1N`, the figures for the GI50 in the experiment with MCF7, in the experiment on A-375 and in the experiment on NCI-H460 [1] were 12.7 µM, 12.1 µM and 12.4 µM, respectively.
Turning to `COC(=O)c1sc2cc(-c3ccc(C(C)=O)cc3)cnc2c1N`, the GI50 in the experiment on MCF7, in the experiment with A-375 and in the experiment on NCI-H460 [1] was more than 150 µM throughout.
For `COC(=O)c1sc2cc(-c3ccc(-c4cccs4)s3)cnc2c1N`, the GI50 in the experiment on MCF7 was 1 µM; with A-375, more than 75 µM; with NCI-H460 [1], 0.7 µM. The Activity in the experiment on NCI-H460 [3] stood at 15%.
Turning to `COC(=O)c1sc2cc(-c3cccc(N)c3)cnc2c1N`, the GI50 with MCF7, in the experiment on A-375 and with NCI-H460 [1] was more than 150 µM each time.
Turning to `COC(=O)c1sc2cc(-c3ccoc3)cnc2c1N`, the GI50 in the experiment on MCF7, with A-375 and with NCI-H460 [1] was more than 120 µM each time.
Consider `COC(=O)c1sc2cc(-c3ccc4ncccc4c3)cnc2c1N`, for which the 50% growth inhibitory concentration (GI50) in the experiment on MCF7, in the experiment with A-375 and in the experiment with NCI-H460 [1] was more than 150 µM each time.
On to `COC(=O)c1sc2cc(-c3ccc4ccccc4c3)cnc2c1N`, for which the GI50 was determined as 50.9 µM with MCF7, 95.6 µM in the experiment with A-375 and 43.5 µM with NCI-H460 [1].
For `COC(=O)c1sc2cc(-c3ccc(C#N)cc3)cnc2c1N`, in that order: more than 75 µM, more than 75 µM and more than 75 µM.
For `COC(=O)c1sc2cc(-c3ccc(OC)nc3)cnc2c1N`, in that order: more than 37.5 µM, more than 37.5 µM and more than 37.5 µM.
For `COC(=O)c1sc2cc(-c3ccc(C(F)(F)F)cc3)cnc2c1N`, in that order: more than 150 µM, more than 150 µM and more than 150 µM.
`COC(=O)c1sc2cc(-c3cnn(C)c3)cnc2c1N`: the concentration for 50% growth inhibition (GI50) with MCF7, with A-375 and in the experiment on NCI-H460 [1] was more than 150 µM in each case.

The values above are taken from ChEMBL document CHEMBL1629477, “Efficient synthesis of 6-(hetero)arylthieno[3,2-b]pyridines by Suzuki-Miyaura coupling. Evaluation of growth inhibition on human tumor cell lines, SARs and effects on the cell cycle” (2010).
